Test [1] is filed under the species Homo sapiens. In words: Inhibition of DLODP in human HepG2 microsomal membrane assessed as reduction in [3H]OSP production at 50 mM using Glc3-0[3H]Man9-5GlcNAc2-PP-dolichol as substrate at pH 5.5 measured after 20 to 60 mins by scintillation counting. The format is cell membranes.
A short description of test [2]: Inhibition of DLODP in human HepG2 microsomal membrane assessed as reduction in [3H]OSP production using Glc3-0[3H]Man9-5GlcNAc2-PP-dolichol as substrate at pH 5.5 measured after 20 to 60 mins by scintillation counting. The format is cell membranes.
The species named for test [3] is Homo sapiens. In words: Inhibition of DLODP in human HepG2 microsomal membrane assessed as reduction in [3H]OSP production at 3 mM using Glc3-0[3H]Man9-5GlcNAc2-PP-dolichol as substrate at pH 5.5 measured after 20 to 60 mins by scintillation counting. In kind it is cell membranes.
Test [4] is filed under the species Homo sapiens. Nature of the test: Inhibition of DLODP in human Caco2 microsomes assessed as reduction in neutral oligosaccharide production at low concentration using Glc3-0[3H]Man9-5GlcNAc2-PP-dolichol as substrate measured after 20 to 60 mins by scintillation counting. The method in brief: (§1)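 Cells grown in RPMI 1640 with 10% fetal calf serum and 1% penicillin/streptomycin, plus 1% non-essential amino acids for Caco-2 TC7, for 8 days before total membrane preparation. Assay uses 20 µg membrane protein in standard mix (100 mM MES pH 5.5, 1 mM CoCl2, 0.1% NP-40) with added inhibitor, 37 °C. Radioactivity in OSP and neutral oligosaccharides separated by ion exchange, counted by scintillation.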

The species entered for test [5] is Homo sapiens. In words: Inhibition of DLODP in human HepG2 microsomes assessed as reduction in OSP production at higher concentration using Glc3-0[3H]Man9-5GlcNAc2-PP-dolichol as substrate measured after 20 to 60 mins by scintillation counting. The method, boiled down:
as §1

Test [6] is filed under the species Homo sapiens. Nature of the test: Inhibition of DLODP in human HepG2 microsomes assessed as reduction in neutral oligosaccharide production at low concentration using Glc3-0[3H]Man9-5GlcNAc2-PP-dolichol as substrate measured after 20 to 60 mins by scintillation counting. The method in brief:
as §1

Test [7] is filed under the species Homo sapiens. Nature of the test: Inhibition of DLODP in human Caco2 microsomes assessed as reduction in OSP production at higher concentration using Glc3-0[3H]Man9-5GlcNAc2-PP-dolichol as substrate measured after 20 to 60 mins by scintillation counting. The method in brief: as §1

Calls of active or inactive are those of the source. No cut-off for these calls is given here. A value given as a limit tells only on which side of the number the result lay.

For `CC(=O)N[C@@H]1[C@@H](O)[C@H](O[C@@H]2O[C@H](CO)[C@H](O)[C@H](O)[C@H]2O)[C@@H](CO)O[C@@H]1O`, in test [1], the inhibition result was “inactive”.

As to `CC(=O)N[C@@H]1[C@@H](O)[C@H](O[C@@H]2O[C@H](CO)[C@@H](O)[C@H](O)[C@@H]2O)[C@@H](CO)O[C@@H]1O`, the inhibition in test [1] turned out to be 30%.

For `O=[N+]([O-])c1ccc(OP(=O)(O)Oc2ccc([N+](=O)[O-])cc2)cc1`, the IC50 in test [2] is 1200 µM.

As to `O=P(O)(O)CP(=O)(O)O`, in test [3], the inhibition entry was “inactive”.

In the case of `CO[C@@H]1O[C@H](CO)[C@@H](O)[C@H](O)[C@@H]1O`, the inhibition in test [1] was determined as 10%.

As to `CC(=O)N[C@H]1[C@@H](OP(=O)(O)O)O[C@H](CO)[C@@H](O)[C@@H]1O`, the inhibition result in test [4], in test [5], in test [6] and in test [7] was “Active” each time. Besides, in test [2], the IC50 was greater than 3000 µM.

Take `CC(=O)N[C@H]1[C@@H](O[P@@](=O)(O)O[P@@](=O)(O)OC[C@H]2O[C@@H](n3ccc(=O)[nH]c3=O)[C@H](O)[C@@H]2O)O[C@H](CO)[C@@H](O)[C@@H]1O`: the inhibition entry in test [3] is “inactive”.

Consider `CC(C)=CCC[C@H](C)CCOP(=O)(O)CP(=O)(O)O`, for which the IC50 in test [2] is 700 µM.

For the molecule `CO[C@H]1O[C@H](CO)[C@@H](O)[C@H](O)[C@@H]1O`, the inhibition result in test [1] is “inactive”.

For the molecule `OC[C@H]1OC(O)[C@@H](O)[C@@H](O)[C@@H]1O` (stereo not given in full), in test [1], the inhibition result is “inactive”.

With `CC(C)O`, the inhibition entry in test [1] is “Active”.

As for `O=[N+]([O-])c1ccc(OP(=O)(O)O)cc1` [p-NITROPHENYLPHOSPHATE], in test [2], the IC50 is 4200 µM.

`CC(=O)N[C@@H]1[C@@H](O)[C@H](O[C@@H]2O[C@H](CO)[C@@H](O)[C@H](O)[C@H]2NC(C)=O)[C@@H](CO)O[C@@H]1O`: the inhibition in test [1] is less than 10%.

For `CC(C)=CCC/C(C)=C/CC/C(C)=C/CC/C(C)=C/CC/C(C)=C/CC/C(C)=C/CC/C(C)=C/CC/C(C)=C/CC/C(C)=C/COP(=O)(O)OP(=O)(O)O`, the IC50 in test [2] amounted to 4.7 µM.

Regarding `CCCOP(=O)(O)O`, the inhibition entry in test [3] is “inactive”.

Take `CC(=O)N[C@@H]1[C@@H](O)[C@H](O)[C@@H](CO)O[C@@H]1O`: in test [1], the inhibition entry is “inactive”.

The inhibition is the change of the read-out against control, counted positive when it falls. One may read the IC50 as the concentration at which inhibition is half-maximal.
